Assay results published in ChEMBL document CHEMBL3091343, “Nicotinamide phosphoribosyltransferase inhibitors, design, preparation, and structure-activity relationship” (J Med Chem, 2013).
Values belong to the molecule of their own block, whether it stands above or below them.

Columns and labels:
[1] = Tmax in NMRI mouse at 50 mg/kg, iv; type: ADME, organism-based; design: dose 50 mg/kg, route intravenous; conditions: in vivo
Method in brief: (§1)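 Mouse PK after a single i.v. dose. Plasma proteins were precipitated with acetonitrile containing internal standard (3:1 v/v). Samples were analysed by UPLC-MS/MS on a C18 column at 40°C with an acetonitrile–0.05% formic acid gradient, using positive electrospray MRM. Parameters were derived by non-compartmental analysis.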

[2] = Clearance in NMRI mouse at 50 mg/kg, iv; type: ADME, organism-based; design: dose 50 mg/kg, route intravenous; conditions: in vivo; method in brief: as §1
[3] = Toxicity in ip dosed NMRI mouse assessed as body weight loss administered as bid for 5 days; type: organism-based; conditions: in vivo
A2780 [4] = experiment: Cytotoxicity against human A2780 cells assessed as growth inhibition after 72 hrs by WST-1 assay; type: functional, cell-based; conditions: A2780, 72 h
[5] = Toxicity in ip dosed NMRI mouse assessed as blood cell count administered as bid for 5 days; type: organism-based; conditions: in vivo
MCF7 [6] = experiment: Cytotoxicity against human MCF-7 cells assessed as growth inhibition after 72 hrs by WST-1 assay; type: functional, cell-based; conditions: MCF7, 72 h
HCT-116 [7] = experiment: Resistance factor, ratio of IC50 for APO866-resistant human HCT116 cells to IC50 for human HCT116 cells; type: functional
[8] = Cmax in NMRI mouse at 50 mg/kg, iv; type: ADME, organism-based; design: dose 50 mg/kg, route intravenous; conditions: in vivo; method in brief: as §1
[9] = Apparent volume of distribution in NMRI mouse at 50 mg/kg, iv; type: ADME, organism-based; design: dose 50 mg/kg, route intravenous; conditions: in vivo, read-out: Vz; method in brief: as §1
HCT-116 [10] = experiment: Cytotoxicity against APO866-resistant human HCT116 cells assessed as growth inhibition after 72 hrs by WST-1 assay; type: functional, cell-based; conditions: HCT-116, 72 h
[11] = Half life in NMRI mouse at 50 mg/kg, iv; type: ADME, organism-based; design: dose 50 mg/kg, route intravenous; conditions: in vivo; method in brief: as §1
HCT-116 [12] = experiment: Cytotoxicity against human HCT116 cells assessed as growth inhibition after 72 hrs by WST-1 assay; type: functional, cell-based; conditions: HCT-116, 72 h
[13] = AUC in NMRI mouse at 50 mg/kg, iv; type: ADME, organism-based; design: dose 50 mg/kg, route intravenous; conditions: plasma; method in brief: as §1
[14] = target: Nicotinamide phosphoribosyltransferase (Homo sapiens, UniProt P43490); experiment: Inhibition of NAMPT in human HepG2 cells using [14C]-nicotinamide/PRPP as substrate assessed as formation of [14C]-nicotinamide mononucleotide after 1 hr by liquid scintillation counting analysis; type: cell-based
Sequence of Nicotinamide phosphoribosyltransferase (P43490 whole entry): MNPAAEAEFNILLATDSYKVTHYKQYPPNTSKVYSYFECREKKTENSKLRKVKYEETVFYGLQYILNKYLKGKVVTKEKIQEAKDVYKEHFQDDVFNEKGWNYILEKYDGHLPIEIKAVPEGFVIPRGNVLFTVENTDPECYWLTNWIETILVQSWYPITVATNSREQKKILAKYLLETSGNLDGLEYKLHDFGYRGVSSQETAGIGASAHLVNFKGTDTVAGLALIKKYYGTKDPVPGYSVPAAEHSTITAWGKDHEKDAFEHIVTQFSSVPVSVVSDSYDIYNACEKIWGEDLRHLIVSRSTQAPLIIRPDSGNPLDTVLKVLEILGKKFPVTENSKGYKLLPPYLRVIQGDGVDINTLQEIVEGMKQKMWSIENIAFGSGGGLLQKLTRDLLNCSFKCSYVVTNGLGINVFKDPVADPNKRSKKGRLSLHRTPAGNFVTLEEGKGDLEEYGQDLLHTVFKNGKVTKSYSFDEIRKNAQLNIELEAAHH

Plasma = experiment: Metabolic stability in mouse plasma assessed as compound hydrolysis; type: ADME, cell-free
A2780 [15] = experiment: Antitumor activity against human A2780 cells xenografted in NMRI/nude mouse assessed as tumor growth inhibition at 15 mg/kg, ip bid administered for 5 days measured at day 14 relative to vehicle-treated control; type: functional; conditions: route intraperitoneal
MCF7 [16] = experiment: cells; conditions: Homo sapiens
[17] = Half life in NMRI mouse at 20 mg/kg, iv; type: ADME, organism-based; design: dose 20 mg/kg, route intravenous; conditions: in vivo; method in brief: as §1
[18] = Cmax in NMRI mouse at 20 mg/kg, iv; type: ADME, organism-based; design: dose 20 mg/kg, route intravenous; conditions: in vivo; method in brief: as §1
A-431 = experiment: Cytotoxicity against human A431 cells by clonogenic assay; type: functional, cell-based
Mus musculus [19] = experiment: Toxicity in human A2780 cells xenografted NMRI/nude mouse containing small tumors assessed as effect on body weight at 15 mg/kg, ip bid administered for 5 days measured at day 14 relative to vehicle-treated control; type: organism-based; design: dose 15 mg/kg, route intraperitoneal; conditions: in vivo, 120 h
[20] = Apparent volume of distribution in NMRI mouse at 20 mg/kg, iv; type: ADME, organism-based; design: dose 20 mg/kg, route intravenous; conditions: in vivo, read-out: Vz; method in brief: as §1
PC-3 = experiment: Cytotoxicity against human PC3 cells by clonogenic assay; type: functional, cell-based
[21] = Tmax in NMRI mouse at 20 mg/kg, iv; type: ADME, organism-based; design: dose 20 mg/kg, route intravenous; conditions: in vivo; method in brief: as §1
[22] = Clearance in NMRI mouse at 20 mg/kg, iv; type: ADME, organism-based; design: dose 20 mg/kg, route intravenous; conditions: in vivo; method in brief: as §1
[23] = AUC in NMRI mouse at 20 mg/kg, iv; type: ADME, organism-based; design: dose 20 mg/kg, route intravenous; conditions: plasma; method in brief: as §1
A2780 [24] = experiment: cells; conditions: Homo sapiens
[25] = Cytotoxicity against human NYH cells by clonogenic assay; type: functional, cell-based
SK-OV-3 = experiment: Cytotoxicity against human SKOV3 cells by clonogenic assay; type: functional, cell-based
Mus musculus [26] = experiment: Toxicity in human A2780 cells xenografted NMRI/nude mouse containing large tumors assessed as effect on body weight at 5 to 10 mg/kg, ip bid administered for 10 days measured during compound administration; conditions: in vivo, 240 h
Mus musculus [27] = experiment: Toxicity in human A2780 cells xenografted NMRI/nude mouse containing small tumors assessed as effect on body weight at 0.63 to 2.5 mg/kg, ip bid administered for 5 days measured at day 14 relative to vehicle-treated control; type: organism-based; design: dose 0.63-2.5 mg/kg, route intraperitoneal; conditions: in vivo, 120 h
Mus musculus [28] = experiment: Toxicity in human A2780 cells xenografted NMRI/nude mouse containing large tumors assessed as effect on body weight at 3 mg/kg, ip bid administered for 10 days; conditions: in vivo

SMILES: O=C1C(=O)C(Nc2ccncc2)C1NCCCCCCS(=O)(=O)N(OCCN1CCOCC1)C1CCCCC1 (stereo not drawn)
Tmax [1]: 4.98 min
clearance [2]: 66.6 mL/min/kg
MTD at 120 h [3]: < 10 mg/kg
IC50 (A2780 [4]): 0.49 nM
MTD at 120 h [5]: < 10 mg/kg
IC50 (MCF7 [6]): 9 nM
Ratio IC50 (HCT-116 [7]): 128
Cmax [8]: 33500 ng/mL
Vd [9]: 1.2 L/kg
IC50 (HCT-116 [10]): > 5000 nM
half-life [11]: 12.6 min
IC50 (HCT-116 [12]): 39 nM
AUC [13]: 12500 ng·h/mL

IC50 [14]: 133 nM
SMILES: O=C(NCCCCCCS(=O)(=O)N(CCN1CCOCC1)CC1CCCCC1)Nc1ccncc1
IC50 (A2780 [4]): 0.56 nM
IC50 (MCF7 [6]): 1.4 nM

SMILES: O=C(NCCCCCCS(=O)(=O)N(OCCN1CCOCC1)C1CCCC1)NCc1cccnc1
IC50 (A2780 [4]): 0.58 nM
IC50 (MCF7 [6]): 5.8 nM

SMILES: N#C/N=C(\NCCCCCCS(=O)(=O)N(CCN1CCOCC1)OCc1ccccc1)Nc1ccncc1
IC50 (A2780 [4]): 0.053 nM
IC50 (MCF7 [6]): 0.63 nM

SMILES: O=C(NCCCCCCS(=O)(=O)N(OCCN1CCOCC1)C1CCCCC1)Nc1ccncc1
Tmax [1]: 4.8 min
clearance [2]: 118 mL/min/kg
MTD at 120 h [3]: < 10 mg/kg
IC50 (A2780 [4]): 0.25 nM
MTD at 120 h [5]: < 10 mg/kg
IC50 (MCF7 [6]): 0.05 nM
Ratio IC50 (HCT-116 [7]): 128
Cmax [8]: 14800 ng/mL
Vd [9]: 4.6 L/kg
IC50 (HCT-116 [10]): > 5000 nM
half-life [11]: 27 min
IC50 (HCT-116 [12]): 5.3 nM
IC50 [14]: 49 nM
AUC [13]: 7020 ng·h/mL

SMILES: O=C1C(=O)C(Nc2ccncc2)C1NCCCCCCS(=O)(=O)N(OCCN1CCOCC1)C1CCC1 (stereo not drawn)
IC50 (A2780 [4]): 0.2 nM
IC50 (MCF7 [6]): 29.1 nM

SMILES: O=C(NCCCCCS(=O)(=O)N(OCCN1CCOCC1)C1CCCC1)NCc1cccnc1
IC50 (A2780 [4]): 2.7 nM
IC50 (MCF7 [6]): 7 nM

SMILES: N#C/N=C(\NCCCCCS(=O)(=O)N(OCCN1CCOCC1)C1CCCC1)Nc1ccncc1
IC50 (A2780 [4]): 0.022 nM
IC50 (MCF7 [6]): 0.041 nM

SMILES: N#C/N=C(\NCCCCCCS(=O)(=O)N(OCCN1CCOCC1)C1CCC1)Nc1ccncc1
IC50 (A2780 [4]): 0.049 nM
IC50 (MCF7 [6]): 0.007 nM

SMILES: O=C1C(=O)C(Nc2ccncc2)C1NCCCCCS(=O)(=O)N(OCCN1CCOCC1)C1CCCC1 (stereo not drawn)
IC50 (A2780 [4]): 0.38 nM
IC50 (MCF7 [6]): 46.3 nM

SMILES: O=C(NCCCCCS(=O)(=O)N(OCCN1CCOCC1)C1CCCCC1)Nc1ccncc1
IC50 (A2780 [4]): 3.4 nM
IC50 (MCF7 [6]): 28 nM

SMILES: O=C1C(=O)C(Nc2ccncc2)C1NCCCCCCC(=O)N(Cc1ccccc1)OCCN1CCOCC1 (stereo not drawn)
IC50 (A2780 [4]): 0.29 nM
IC50 (MCF7 [6]): 12.3 nM

IC50 [14]: 4.4 nM
SMILES: N#C/N=C(\NCCCCCCCC(=O)N(Cc1ccccc1)OCCN1CCOCC1)Nc1ccncc1
IC50 (A2780 [4]): 0.01 nM

Stability (Plasma): Unstable
SMILES: N#C/N=C(\NCCCCC[C@H](Cc1ccccc1)C(=O)NOC1CCCCC1)Nc1ccncc1
IC50 (A2780 [4]): 0.22 nM
IC50 (MCF7 [6]): 1.7 nM

Stability (Plasma): Unstable
SMILES: N#C/N=C(\NCCCCC[C@@H](Cc1ccccc1)C(=O)NOC1CCCCC1)Nc1ccncc1
IC50 (A2780 [4]): 0.32 nM
IC50 (MCF7 [6]): 5.3 nM

IC50 [14]: 8.2 nM
SMILES: O=C(CCCCCCNC(=S)NCc1cccnc1)N(OCCN1CCOCC1)C1CCCCC1
IC50 (A2780 [4]): 0.91 nM
IC50 (MCF7 [6]): 5.5 nM

SMILES: O=C(CCCCCCNc1c(Nc2ccncc2)c(=O)c1=O)N(OCCN1CCOCC1)C1CCCCC1
IC50 (A2780 [4]): 0.03 nM

IC50 [14]: 0.2 nM
SMILES: N#C/N=C(\NCCCCCCC(=O)N(OCCN1CCOCC1)C1CCCCC1)Nc1ccncc1
IC50 (A2780 [4]): 0.1 nM
IC50 (MCF7 [6]): 0.42 nM

SMILES: O=C(/C=C/c1cccnc1)NCCCCC1CCN(C(=O)c2ccccc2)CC1 [DAPORINAD]
T/C (A2780 [15]): 52%
IC50 (MCF7 [16]): 8.4 nM
half-life [17]: 24 min
MTD at 120 h [3]: < 10 mg/kg
Cmax [18]: 14600 ng/mL
IC50 (A-431): 6.1 nM
IC50 (A2780 [4]): 1.6 nM
Activity (Mus musculus [19]): Non-toxic
Vd [20]: 0.998 L/kg
IC50 (PC-3): 3.8 nM
MTD at 120 h [5]: < 10 mg/kg
Tmax [21]: 15 min
IC50 (MCF7 [6]): 7.4 nM
clearance [22]: 27 mL/min/kg
IC50 (HCT-116 [10]): 946 nM
AUC [23]: 12300 ng·h/mL
IC50 (A2780 [24]): 5.7 nM
IC50 [25]: 1.5 nM
IC50 (HCT-116 [12]): 10.9 nM
IC50 (SK-OV-3): 211 nM

SMILES: N#C/N=C(\NCCCCCCCS(=O)(=O)N(OCCN1CCOCC1)C1CCCCC1)Nc1ccncc1
IC50 (A2780 [4]): 0.089 nM
IC50 (MCF7 [6]): 0.29 nM

SMILES: N#C/N=C(\NCCCCCCS(=O)(=O)N(OCCN1CCOCC1)C1CCCC1)Nc1ccncc1
IC50 (A2780 [4]): 0.0041 nM

SMILES: O=C(NCCCCCS(=O)(=O)N(OCCN1CCOCC1)C1CCCCC1)NCc1cccnc1
IC50 (A2780 [4]): 4.6 nM
IC50 (MCF7 [6]): 6.5 nM

IC50 [14]: 2.4 nM
SMILES: N#CNC(=Nc1ccncc1)NCCCCCCS(=O)(=O)NOCC1CCCCC1
IC50 (A2780 [4]): 0.16 nM
IC50 (MCF7 [6]): 3.4 nM

SMILES: N#CNC(=Nc1ccncc1)NCCCCCCS(=O)(=O)N(OCCN1CCOCC1)C1CCCCC1
Activity (Mus musculus [26]): Toxic
Tmax [1]: 4.8 min
clearance [2]: 81.8 mL/min/kg
MTD at 120 h [3]: < 10 mg/kg
Activity (Mus musculus [27]): Non-toxic
MTD at 120 h [5]: < 10 mg/kg
Cmax [8]: 14100 ng/mL
Vd [9]: 1.28 L/kg
half-life [11]: 10.8 min
Activity (Mus musculus [28]): Non-toxic
IC50 [14]: 0.3 nM
AUC [13]: 10200 ng·h/mL
